Converted amounts (≈) assume the structure as drawn. “And” between values parts separate entries of the source, which are not always exact repeats. Equal entries are not always repeated. “Also recorded” adds a separate entry of the source. Where two headings read alike, the source gives them in different places.

Data set [1] concerns the target T1, E. coli WecA (Escherichia coli, UniProt P0AC78).
T1 sequence (P0AC78 1-367): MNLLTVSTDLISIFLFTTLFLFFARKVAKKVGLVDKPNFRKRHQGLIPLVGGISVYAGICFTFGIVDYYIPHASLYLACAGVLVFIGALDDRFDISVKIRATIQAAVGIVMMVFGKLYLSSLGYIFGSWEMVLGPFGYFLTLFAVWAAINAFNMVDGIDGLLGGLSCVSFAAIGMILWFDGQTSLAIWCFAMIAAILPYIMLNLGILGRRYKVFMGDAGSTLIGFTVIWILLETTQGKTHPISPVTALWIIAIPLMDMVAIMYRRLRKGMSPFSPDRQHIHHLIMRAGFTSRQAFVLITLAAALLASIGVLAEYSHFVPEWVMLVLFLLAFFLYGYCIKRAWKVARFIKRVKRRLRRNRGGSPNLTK
Put plainly: biochemical. The format is biochemical.

Data set [2] relates to Hydrogenivirga spp. MraY. The format is biochemical. The conditions noted are these: for IC50: read-out: MraY inhibition IC50.
In data set [3] the test system is C. difficile ATCC 43596. Briefly: microbe, parasite or virus in culture. The format is cell-based, Clostridium difficile. The conditions noted are these: for MIC: Clostridioides difficile, ATCC43596, read-out: C. difficile ATCC 43596 MIC.
The target of data set [4] is T2, M. jannaschii AglH (Methanocaldococcus jannaschii, UniProt Q58513).
T2 sequence (Q58513 1-301): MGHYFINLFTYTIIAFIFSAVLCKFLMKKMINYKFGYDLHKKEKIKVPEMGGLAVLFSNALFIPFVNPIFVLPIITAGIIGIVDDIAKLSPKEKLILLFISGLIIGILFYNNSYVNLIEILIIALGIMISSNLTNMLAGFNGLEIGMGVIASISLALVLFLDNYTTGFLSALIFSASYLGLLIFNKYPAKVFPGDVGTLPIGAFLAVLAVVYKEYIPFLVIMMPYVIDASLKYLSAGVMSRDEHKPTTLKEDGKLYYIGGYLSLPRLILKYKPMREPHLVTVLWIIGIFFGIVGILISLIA
Put plainly: AglH counterselection assay. The format is biochemical. Conditions: read-out: AglH inhibition IC50, M. jannaschii AglH.

The test system of data set [5] is sheep blood. Briefly: Hemolysis assay. The conditions noted are these: for IC50: read-out: hemolysis IC50, sheep blood. The format is cell-based.
The subject of data set [6] is C. difficile spore outgrowth. Conditions: high concentrations; cited from earlier work.
Data set [7] relates to vegetative C. difficile. The conditions noted are these: cited from earlier work.
Data set [8] deals with C. difficile (ATCC 43596) spores. Briefly: C. difficile spore viability / outgrowth assay. The conditions noted are these: 24 h treatment, taurocholate agar. The format is cell-based, Clostridium difficile.
Data set [9] concerns the target T3, M. smegmatis WecA (Mycolicibacterium smegmatis, UniProt A0R211).
T3 sequence (A0R211 1-406): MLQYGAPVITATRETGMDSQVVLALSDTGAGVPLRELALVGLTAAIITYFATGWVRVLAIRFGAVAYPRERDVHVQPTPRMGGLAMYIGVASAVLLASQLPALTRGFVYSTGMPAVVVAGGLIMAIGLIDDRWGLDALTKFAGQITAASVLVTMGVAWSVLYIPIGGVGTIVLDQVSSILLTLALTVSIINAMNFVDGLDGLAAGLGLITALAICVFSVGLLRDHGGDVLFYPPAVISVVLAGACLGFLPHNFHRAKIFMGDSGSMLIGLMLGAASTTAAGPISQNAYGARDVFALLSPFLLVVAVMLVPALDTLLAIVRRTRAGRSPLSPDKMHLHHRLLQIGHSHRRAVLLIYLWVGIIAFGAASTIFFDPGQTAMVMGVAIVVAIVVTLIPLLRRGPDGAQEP
Briefly: WecA inhibition assay. The format is biochemical.

Data set [10] has as its system Vero cells. Put plainly: Vero cell cytotoxicity. The format is cell-based, African green monkey. The procedure, abridged: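 Vero cells (ATCC CCL-81) grown in flasks, then seeded into 96-well plates in Eagle's minimum essential medium with 10% FBS and penicillin–streptomycin. Test compound stock was 1 mg per 100 μL in PEG 300–water (1/1). Serial dilutions spanning 0.78–200 μg/mL were added, with known-toxicity control compounds on every plate. After incubation, cytotoxicity was read by MTT.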

Data set [11] is described as follows: Water solubility. The format is physicochemical.
Data set [12] concerns Clostridium perfringens (ATCC 13124). Put plainly: microbe, parasite or virus in culture. The format is cell-based. Conditions: ATCC13124, read-out: MIC Clostridium perfringens.
The subject of data set [13] is Bacillus subtilis (ATCC 6051). Briefly: microbe, parasite or virus in culture. The format is cell-based. The conditions noted are these: ATCC6051, read-out: MIC Bacillus subtilis.
For data set [14], the system named is Lactobacillus spp. The format is cell-based.
Data set [15] concerns Staphylococcus aureus. The format is cell-based.
For data set [16], the system named is Staphylococcus pneumoniae. The format is cell-based.
Data set [17] has as its system all Gram-negative bacteria tested. The format is cell-based.

What is called IC50 is the concentration that gives 50% inhibition. As for `CN(CCCN)[C@H](C(N)=O)[C@H](O[C@@H]1O[C@H](CN)[C@@H](O)[C@H]1O)[C@H]1O[C@@H](n2ccc(=O)[nH]c2=O)C(O)C1O` (some centres unmarked) [compound 7, FR-900493-Amide], the “WecA inhibitory activity (in words)” value in data set [1] is “equal to that of 1”. Moreover, in [2], the “MraY inhibitory activity (in words)” value was “equal to that of 1” and the IC50 stood at 25 ± 9.67 µM. The MIC in [3] is over 25 µg/mL.

Take tunicamycin [reference compound]: the “C. difficile ATCC 43596 MIC” value in data set [3] was >25.0 µg/mL and >50.0 µg/mL. In addition, the IC50 in data set [4] was 13.3 ± 8.1 µM; in data set [5], 15 ± 7.83 µM.

Turning to `NCCCN[C@H](C(N)=O)[C@H](O[C@@H]1O[C@H](CN)[C@@H](O)[C@H]1O)[C@H]1O[C@@H](n2ccc(=O)[nH]c2=O)C(O)C1O` (some centres unmarked) [compound 8, De N-Methyl FR-900493], in [1], the concentration for half-maximal inhibition (IC50) was over 100 µM and the “WecA inhibitory activity (in words)” value is on record as “completely lost”. Also, in data set [2], the “MraY inhibitory activity (in words)” value is on record as “completely lost” and the IC50 was over 100 µM. For the same compound, the MIC in data set [3] was over 25 µg/mL.

What is called MIC90 is the lowest concentration that inhibits either 90% of growth or 90% of the strains tested, depending on the study. Consider `CCc1c(Cl)c(O)c(Cl)c(O)c1C(=O)O[C@H]1[C@H](O)[C@H](OC)[C@H](OC/C2=C\C=C\C[C@H](O)/C(C)=C/[C@H](CC)[C@@H](O[C@@H]3OC(C)(C)[C@@H](OC(=O)C(C)C)[C@H](O)[C@@H]3O)/C(C)=C/C(C)=C/C[C@@H]([C@@H](C)O)OC2=O)O[C@@H]1C` [fidaxomicin], for which the “concentration inhibiting C. difficile spore outgrowth” value in [6] was 4.0 to 14 µg/mL. Besides, in data set [7], the MIC90 was 0.5 µg/mL (≈ 0.473 µM).

Regarding `CN(CCCC(=O)NCc1ccc(N2CCC(Oc3ccc(OC(F)(F)F)cc3)CC2)cc1)[C@H](C(N)=O)[C@H](O[C@@H]1O[C@H](CN)[C@@H](O)[C@H]1O)[C@H]1O[C@@H](n2ccc(=O)[nH]c2=O)C(O)C1O` (some centres unmarked) [compound 12], the “MraY inhibitory activity relative to FR-900493 (1)” value in [2] was over 3 fold. Besides, in data set [3], the “anti-C. difficile activity in library screen” value is listed as “displayed anti-C. difficile activity” and the MIC stood at 50 ± 5.81 µg/mL (≈ 55.8 µM).

On to `CN[C@H](CC(C)C)C(=O)N[C@H]1C(=O)N[C@@H](CC(N)=O)C(=O)N[C@H]2C(=O)N[C@H]3C(=O)N[C@H](C(=O)N[C@H](C(=O)O)c4cc(O)cc(O)c4-c4cc3ccc4O)[C@H](O)c3ccc(c(Cl)c3)Oc3cc2cc(c3O[C@@H]2O[C@H](CO)[C@@H](O)[C@H](O)[C@H]2O[C@H]2C[C@](C)(N)[C@H](O)[C@H](C)O2)Oc2ccc(cc2Cl)[C@H]1O` [vancomycin, reference compound], for which the IC50 in data set [1] and in data set [2] was over 50 µM in each case. In addition, the MIC in [3] worked out at 2.5 µg/mL (≈ 1.73 µM). The “outgrowth of C. difficile spores (in words)” value (shortened to “outgrowth … (in words)”) in data set [8] (5× MIC) is reported as “did not inhibit the spore outgrowth”.

By solubility is commonly meant the concentration that dissolves in the medium under given conditions. Low readings indicate a poorly soluble substance, high ones a readily soluble substance. For `NC[C@H]1O[C@@H](O[C@@H]([C@H](NCCCC(=O)NCc2ccc(N3CCC(Oc4ccc(OC(F)(F)F)cc4)CC3)cc2)C(N)=O)[C@H]2O[C@@H](n3ccc(=O)[nH]c3=O)C(O)C2O)[C@H](O)[C@@H]1O` (some centres unmarked) [compound 11], in [3], the “C. difficile ATCC 43596 MIC” value was 3.25 ± 4.40 µg/mL. Moreover, the “anti-C. difficile activity in library screen” value in data set [3] is on record as “displayed anti-C. difficile activity”. Further, the MIC in data set [3] was found to be 3.25 µg/mL (≈ 3.69 µM); in [12], 3.1 µg/mL (≈ 3.52 µM); in [13] it was 1.6 µg/mL (≈ 1.81 µM). In addition, the IC50 is 0.25 µM in data set [9]; 65 ± 4.65 µM in [10] (Chlorocebus sabaeus, Vero, read-out: Vero cells IC50, cytotoxicity, MTT); 206 ± 4.33 µM in data set [5] (listed as UT-17460 (11)). Moreover, the “cytotoxicity against Vero cells of 11 relative to 10” value in [10] (less cytotoxic than 10) is “approximately 8 times”. Further, the “induction of hemolysis (in words)” value in [5] (at 100 μM concentration) is recorded as “does not induce hemolysis”. Further, the “outgrowth … (in words)” value in data set [8] (2× MIC) was “prevented the outgrowth; also recorded: inhibited the outgrowth”. In data set [11] (greater than 10), the “water solubility of 11 relative to 10” value is on record as 200 times. The same compound came in with a solubility in data set [11] (water) of 22 mg/mL (≈ 24900 µM). Also, the “growth inhibition of Lactobacillus spp.” value in [14] was over 25.0 µg/mL. In [15], the “growth inhibition of Staphylococcus aureus” value is over 25.0 µg/mL. Besides, the “growth inhibition of Staphylococcus pneumoniae” value in data set [16] was over 25.0 µg/mL. Moreover, the “growth inhibition of all Gram-negative bacteria tested” value in data set [17] is over 25.0 µg/mL.

Turning to `CN(CCCN)[C@H](C(=O)O)[C@@H](O[C@@H]1O[C@H](CN)[C@@H](O)[C@H]1O)[C@H]1O[C@@H](n2ccc(=O)[nH]c2=O)C(O)C1O` (stereo partly drawn) [compound 5, FR-900493-5′R,6′S-Diastereomer], the IC50 in data set [2] was over 100 µM. In addition, the MIC in data set [3] was over 25 µg/mL.

Take `CC(=O)NC[C@H]1CN(c2ccc(N3CCOCC3)c(F)c2)C(=O)O1` [linezolid]: the “outgrowth … (in words)” value in data set [8] (5× MIC) is recorded as “did not inhibit the spore outgrowth”.

Take `CN(CCCN)[C@@H](C(=O)O)[C@@H](O[C@@H]1O[C@H](CN)[C@@H](O)[C@H]1O)[C@H]1O[C@@H](n2ccc(=O)[nH]c2=O)C(O)C1O` (stereo partly drawn) [compound 6, FR-900493-5′R, 6′R-Diastereomer]: the IC50 in data set [2] is over 100 µM. For the same compound, the MIC in data set [3] is over 25 µg/mL.

Take `Cc1ncc([N+](=O)[O-])n1CCO` [metronidazole]: the “outgrowth … (in words)” value in data set [8] (5× MIC) is “did not inhibit the spore outgrowth”.
